Laboratory results reported in ChEMBL document CHEMBL1135860 (Bioorg Med Chem Lett, 2002).
pIC50, pKi: −log10 of the molar value.

Legend:
Assay type in all cases: cell-based
[1] = target: T1, 5-hydroxytryptamine receptor 7 (Homo sapiens, UniProt P34969); assay: Binding affinity towards human 5-hydroxytryptamine 7 receptor on HEK293 cells using radioligand [3H]LSD
Method in brief: (§1)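 Competition binding at human 5-HT7 receptor: membranes prepared from HEK293 cells expressing the receptor were incubated with 3H-LSD and a range of test concentrations. Clozapine was the reference standard. Ki values in nM were determined.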

[2] = target: T1, 5-hydroxytryptamine receptor 7; assay: Inhibition (at 1 uM) of radioligand [3H]LSD binding to human 5-hydroxytryptamine 7 receptor on HEK293 cells
Method in brief: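 Human 5-HT7 binding was run with membranes from HEK293 cells expressing the receptor, incubated with 3H-LSD. Clozapine was the standard. Displacement of radioligand was recorded as percent inhibition at 1 µM.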

[3] = target: T1, 5-hydroxytryptamine receptor 7; assay: Compound was tested for its binding affinity towards human 5-hydroxytryptamine 7 receptor from HEK293 cells using radioligand [3H]LSD; method in brief: as §1

T1 sequence (P34969 whole entry): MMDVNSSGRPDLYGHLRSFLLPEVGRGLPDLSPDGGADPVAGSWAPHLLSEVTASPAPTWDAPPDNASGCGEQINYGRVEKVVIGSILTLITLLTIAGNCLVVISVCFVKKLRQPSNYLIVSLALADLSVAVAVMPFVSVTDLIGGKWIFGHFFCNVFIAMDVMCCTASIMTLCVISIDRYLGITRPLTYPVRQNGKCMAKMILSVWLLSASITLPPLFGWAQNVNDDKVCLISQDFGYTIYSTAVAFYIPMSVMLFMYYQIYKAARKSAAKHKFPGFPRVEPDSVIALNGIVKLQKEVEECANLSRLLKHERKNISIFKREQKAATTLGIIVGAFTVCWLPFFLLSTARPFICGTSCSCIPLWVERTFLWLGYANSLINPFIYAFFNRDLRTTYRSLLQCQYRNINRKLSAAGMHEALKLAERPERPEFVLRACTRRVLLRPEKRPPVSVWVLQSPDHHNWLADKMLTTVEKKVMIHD

Q: With `CN1CCCN(CCn2ccc3ccc(Cl)cc32)CC1` as the compound, how does the pKi [1] read?
A: 7.47

Q: What about the inhibition [2] of the same compound?
A: 85%

Q: How did the pKi [1] turn out when `Cc1cccc(C#N)c1-c1cccc2c1-c1cccc3c1[C@@H](C2)N(C)CC3` was run?
A: 9.00

Q: How did the pKi [1] turn out when `CN1CCCN(CCn2ccc3ccc(OCc4ccccc4)cc32)CC1` was run?
A: 6.74

Q: What about the inhibition [2] of the same compound?
A: 28%

Q: For `CN1CCCN(CCn2ccc3ccc(C(C)(C)O)cc32)CC1`, which inhibition [2] is on record?
A: 6%

Q: Which results are given for `Brc1ccc2c(ccn2CCN2CCN3CCCCC3C2)c1` (stereo unspecified)?
A: pKi [1]: 6.80; inhibition [2]: 65%

Q: With `CN1CCCN(CCn2ccc3ccc(-c4cccnc4)cc32)CC1` as the compound, how does the inhibition [2] read?
A: 35%

Q: What does the source list for `CN1CCCN(CCn2ccc3ccc(F)cc32)CC1`?
A: pKi [1]: 6.54; inhibition [2]: 60%

Q: How did the inhibition [2] turn out when `Brc1ccc2ccn(CCN3CCN(C4CCCCC4)CC3)c2c1` was run?
A: 36%

Q: How did the pKi [1] turn out when `CN1CCCN(CCn2ccc3ccc([N+](=O)[O-])cc32)CC1` was run?
A: 6.86

Q: What about the inhibition [2] of the same compound?
A: 72%

Q: `Brc1ccc2ccn(CCN3CCCN(C4CCCC4)CC3)c2c1` was tested. Which pKi [1] did it give?
A: 8.00

Q: What about the inhibition [2] of the same compound?
A: 98%

Q: Which results are given for `CC(C)(C)CN1CCCN(CCn2ccc3ccc(Br)cc32)CC1`?
A: pKi [1]: 6.79; inhibition [2]: 70%

Q: `Brc1ccc2ccn(CCN3CCC4CCCCN4CC3)c2c1` (stereo unspecified) was tested. Which inhibition [2] did it give?
A: 71%

Q: How did the pKi [1] turn out when `CN1CCCN(CCn2ccc3ccc(Br)cc32)CC1` was run?
A: 7.51

Q: What about the inhibition [2] of the same compound?
A: 93%

Q: `Brc1ccc2ccn(CCN3CCCN(C4CCCCC4)CC3)c2c1` was tested. Which pKi [1] did it give?
A: 7.77

Q: What about the inhibition [2] of the same compound?
A: 96%

Q: With `Brc1ccc2ccn(CCN3CCCNCC3)c2c1` as the compound, how does the inhibition [2] read?
A: 77%

Q: With `C#Cc1ccc2ccn(CCN3CCCN(C)CC3)c2c1` as the compound, how does the pKi [1] read?
A: 6.85

Q: What about the inhibition [2] of the same compound?
A: 79%

Q: `C=Cc1ccc2ccn(CCN3CCCN(C)CC3)c2c1` was tested. Which pKi [1] did it give?
A: 6.96

Q: What about the inhibition [2] of the same compound?
A: 79%

Q: With `FC(F)(F)c1ccc2ccn(CCN3CCCN4CCCCC4C3)c2c1` (stereo unspecified) as the compound, how does the pKi [1] read?
A: 8.15

Q: How did the pKi [1] turn out when `Clc1ccc2ccn(CCN3CCCN4CCCCC4C3)c2c1` (stereo unspecified) was run?
A: 8.00

Q: For `Brc1cccc2c1ccn2CCN1CCN2CCCCC2C1` (stereo unspecified), which inhibition [2] is on record?
A: 43%

Q: Which results are given for `CC(C)c1ccc2ccn(CCN3CCCN(C)CC3)c2c1`?
A: pKi [1]: 6.84; inhibition [2]: 72%

Q: How did the pKi [1] turn out when `CN1CCCN(CCn2ccc3ccc(-c4ccsc4)cc32)CC1` was run?
A: 6.96

Q: What about the inhibition [2] of the same compound?
A: 68%

Q: How did the pIC50 [3] turn out when `C[C@H](Nc1nc(N)nc(NC[C@H]2C[C@@H]2c2ccc(F)cc2)n1)c1ccccc1` was run?
A: > 7.30
